Records with an inconclusive call do not appear.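 Rule for the calls, unless noted: active = RAM network inhibition above 8.4% in each of two replicates, 3 SD over the compound average; inconclusive = above 8.4% inhibition in only one replicate; inactive = 8.4% inhibition or less in each replicate.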
Legend:
[1] = OD615 S. cerevisiae growth inhibition, permissive medium, pilot counter-assay, permissive growth control for S. cerevisiae lifespan shortening project (AID 705;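 active = growth inhibition above 25% in both replicates, a cutoff set 3 SD above the mean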); conditions: OD615, 24 h, at 10 µM, active compounds read high
Outline: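 System: S. cerevisiae with engineered DeaD lifespan system. Medium: SC raffinose/galactose permissive medium. Doses: single compound dose of 10 µM, 0.25% DMSO final. Schedule: 24 h exposure, 30 °C. Measured by: OD615 turbidity read. Read-out: growth inhibition.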

[2] = Restrictive medium S. cerevisiae growth inhibition, OD615, pilot screen of yeast lifespan reduction project, restrictive growth control (AID 706;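 active = growth inhibition above a set limit, 3 SD over mean compound inhibition, in both replicates, cut at about 43% in these data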;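 note: modified DeaD lifespan yeast strain shifted to restrictive glucose medium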); conditions: OD615, 48 h, at 10 µM, active compounds read high
Outline: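 Assay system – genetically modified Saccharomyces cerevisiae, DeaD replicative lifespan assay strain · Medium – CSMM-D glucose medium · Doses – 10 µM compound, 0.25% DMSO · Times – 4 h pre-incubation, 48 h exposure at 30 °C · Signal – optical density at 615 nm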

[3] = viability gain of MRP-1-high H69AR cells under doxorubicin, pilot screen, MRP-1 activator project, CellTiter-Glo, duplicate (AID 807;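 active = viability increase at or above a cutoff of the median across tested compounds plus 3 SD, cut at about 8.5% in these data, passing the limit was not always enough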;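 note: compound pretreatment 18-22 h then 72 h combined with doxorubicin; 0% = doxorubicin alone and 100% = vehicle without doxorubicin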); conditions: H69AR viability with doxorubicin, CellTiter-Glo luminescence; at 10 µM; active compounds read high
[4] = growth suppression of beta-catenin knockout HCT116, pilot screen, human colon tumor cells (AID 823;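 active = cell viability at or below a set limit in both duplicate runs, the limit being the all-compound median minus 4 SD, cut at about 23% in these data, passing the limit was not always enough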;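 note: 0% = wells killed by 20 µM Hyamine and 100% = untreated DMSO cell wells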); conditions: CellTiter-Glo, 60 h, at 10 µM, active compounds read low
[5] = growth suppression of PTEN-deleted HCT116, pilot screen, cell-based, HCT116 clonal line, CellTiter-Glo (AID 824;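 active = viability at or below 27.92% in each of two runs, the all-compound median minus 4 SD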;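 note: 0% = 20 µM Hyamine control and 100% = vehicle cell control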); conditions: 60 h, at 10 µM, active compounds read low
[6] = inhibitors of the yeast RAM network, pilot screen, dse1pr::URA3 reporter, 5-FOA selection (AID 869;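 active = inhibition over a set limit, the all-compound mean plus 3 SD, in both replicate runs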;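 note: 0% = DMSO wells with no growth and 100% = 10 µM 1-NA-PP1 with full growth; RAM network block rescues cells from 5-FOA so hits raise OD615 growth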); conditions: S. cerevisiae dse1pr::URA3 5-FOA growth, OD615, 2 d; at 10 µM; active compounds read high; strain carries analog-sensitive mutant Cbk1 kinase
[7] = RAM signaling pathway blockade in yeast – S. cerevisiae, Pdr1DBD-CYC8 efflux-inhibited sensitized strain, primary screen (AID 1298);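 note: 0% = DMSO untreated cells without growth and 100% = 10 µM 1-NA-PP1 full growth; higher means more yeast growth rescued from 5-FOA killing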; conditions: S. cerevisiae cbk1-as DSE1-URA3 strain, 5-FOA growth OD615, 2 d; at 50 µM; active compounds read high

Cc1ccc(S(=O)(=O)CC(C)N2CCOCC2)c(S(=O)(=O)CC(C)N2CCOCC2)c1 (stereo not drawn)
inactive: growth inhibition [1] -6.09% | growth inhibition [2] -0.82% | viability increase [3] 1.48% | viability [4] 97% | viability [5] 94.4% | inhibition [6] 0.7% | RAM network inhibition [7] 1.89%

CC(NS(C)(=O)=O)C(c1cccs1)N1CCN(Cc2ccccc2)CC1 (stereo not drawn)
inactive: growth inhibition [1] -7.18% | growth inhibition [2] 11.4% | viability increase [3] -1.92% | viability [4] 85.5% | viability [5] 87.3% | inhibition [6] 1.25% | RAM network inhibition [7] 3.61%

Cc1ccc2c(c1)C(c1ccccc1)N(C(=O)C(C)C)CC(=O)N2 (stereo not drawn)
inactive: growth inhibition [1] -14.9% | growth inhibition [2] -15.6% | viability increase [3] -1.2% | viability [4] 102% | viability [5] 92.1% | inhibition [6] 1.64% | RAM network inhibition [7] 4.21%

CC(=O)c1c(C)oc(C)c1CSCc1ccc(C(=O)O)o1
inactive: growth inhibition [1] -4.54% | growth inhibition [2] 0.22% | viability increase [3] -2.16% | viability [4] 95.7% | viability [5] 97.9% | inhibition [6] 0.665% | RAM network inhibition [7] 3.55%

CCn1ccc(C(=O)Nc2ccc(Cl)cn2)n1
inactive: growth inhibition [1] -9.65% | growth inhibition [2] 11.6% | viability increase [3] -1.34% | viability [4] 93.6% | viability [5] 93.9% | inhibition [6] 1.48% | RAM network inhibition [7] 3.03%

COc1ccc(NC(=O)C2CCCN2S(=O)(=O)c2ccc3c(c2)CCC(=O)N3)cc1Cl (stereo not drawn)
inactive: growth inhibition [1] -1.44% | growth inhibition [2] -23.7% | viability increase [3] -2.9% | viability [4] 90.8% | viability [5] 87.7% | inhibition [6] 1.18% | RAM network inhibition [7] 1.9%

COc1cccc(CNC(=O)C2CCN(S(=O)(=O)c3cccc4cccnc34)CC2)c1
inactive: growth inhibition [1] -10.5% | growth inhibition [2] -2.92% | viability increase [3] -1.45% | viability [4] 100% | viability [5] 97.5% | inhibition [6] 2.88% | RAM network inhibition [7] 3.03%

CC(C)c1nc(SCC(=O)N2CCOCC2)c2c(=O)n(C)c(=O)n(C)c2n1
inactive: growth inhibition [1] 2.91% | growth inhibition [2] -8.92% | viability increase [3] -1.75% | viability [4] 102% | viability [5] 95.6% | inhibition [6] 2.57% | RAM network inhibition [7] -2.21%

COCCN1C=C(C(=O)OC)C(c2cc(Br)c(OC)c(OC)c2)C(C(=O)OC)=C1
inactive: growth inhibition [1] 1.89% | growth inhibition [2] -0.035% | viability increase [3] -2.7% | viability [4] 80.8% | viability [5] 71.9% | inhibition [6] 2.16% | RAM network inhibition [7] 8.73%

CN1C(=O)c2cccc(NC(=O)C3CCCCC3)c2C1=O
inactive: growth inhibition [1] -7.12% | growth inhibition [2] 6.03% | viability increase [3] -1.21% | viability [4] 107% | viability [5] 93% | inhibition [6] 0.445% | RAM network inhibition [7] -0.16%

Cc1ccc2c(c1)-c1c(cnn1CC(=O)N1CCCN(Cc3ccccc3F)C1)CO2
inactive: growth inhibition [1] -0.225% | growth inhibition [2] -1.89% | viability increase [3] -2.83% | viability [4] 88.9% | viability [5] 93.1% | inhibition [6] 1% | RAM network inhibition [7] 1.9%

CC(=O)N(c1ccc(C)cc1)C1C=CS(=O)(=O)C1 (stereo not drawn)
inactive: growth inhibition [1] -8.96% | growth inhibition [2] 7.8% | viability increase [3] -0.41% | viability [4] 101% | viability [5] 105% | inhibition [6] 0.6% | RAM network inhibition [7] 7.21%

O=C(NCCCN1CCN(c2ccccc2F)CC1)C1CCCN(S(=O)(=O)c2cnc[nH]2)C1 (stereo not drawn)
inactive: growth inhibition [1] 4.25% | growth inhibition [2] 2.15% | viability increase [3] 1.39% | viability [4] 95.1% | viability [5] 102% | inhibition [6] -0.46% | RAM network inhibition [7] 0.21%

CCn1c(=O)c2cc(C(=O)N3CCN(C(=O)c4ccco4)CC3)sc2c2ccccc21
inactive: growth inhibition [1] -1.96% | growth inhibition [2] -0.815% | viability increase [3] -3.68% | viability [4] 84% | viability [5] 86.3% | inhibition [6] 2.02% | RAM network inhibition [7] 7.64%

Cc1cc2ncn(CC(O)COC3CCCCC3)c2cc1C (stereo not drawn)
inactive: growth inhibition [1] -8.15% | growth inhibition [2] -2.2% | viability increase [3] -2.98% | viability [4] 89.9% | viability [5] 90.3% | inhibition [6] 1.75% | RAM network inhibition [7] 4.21%

CC(=O)Nc1ccc(S(=O)(=O)N2CCN(c3cccc(C)c3C)CC2)cc1
inactive: growth inhibition [1] -2.38% | growth inhibition [2] -3.89% | viability increase [3] -6.76% | viability [4] 35.8% | viability [5] 34.5% | inhibition [6] 0.185% | RAM network inhibition [7] 0.9%

CC1CC(C)CN(CCCNC(=O)Cn2ncc3c(=O)oc4ccccc4c32)C1 (stereo not drawn)
inactive: growth inhibition [1] -0.3% | growth inhibition [2] 0.08% | viability increase [3] -1.86% | viability [4] 99% | viability [5] 101% | inhibition [6] 3.87% | RAM network inhibition [7] 5%

CC1CCN(CCCNC(=O)c2cc3c(=O)n(C)c4ccccc4c3n2C)CC1
inactive: growth inhibition [1] 0.225% | growth inhibition [2] -4.35% | viability increase [3] -5.04% | viability [4] 43.1% | viability [5] 50% | inhibition [6] -0.26% | RAM network inhibition [7] 1.43%

O=C(c1ccc(NC2=NC3CS(=O)(=O)CC3S2)cc1)N1CCc2ccccc2C1 (stereo not drawn)
inactive: growth inhibition [1] -0.26% | growth inhibition [2] 11.2% | viability increase [3] -0.55% | viability [4] 109% | viability [5] 106% | inhibition [6] 1.67% | RAM network inhibition [7] 5.69%

O=C(Nc1cccnc1)C(Cc1ccccc1)n1cccc1 (stereo not drawn)
inactive: growth inhibition [1] -15.5% | growth inhibition [2] -13.4% | viability increase [3] -4.93% | viability [4] 102% | viability [5] 91.8% | inhibition [6] 0.44% | RAM network inhibition [7] 4.6%

CC(=O)/C(C(=N)N1CCN(C(c2ccccc2)c2ccccc2)CC1)=C(\C)O
inactive: growth inhibition [1] -2.42% | growth inhibition [2] -7.72% | viability increase [3] -2.93% | viability [4] 102% | viability [5] 91.2% | inhibition [6] -0.395% | RAM network inhibition [7] 2.41%

COc1ccc(OCC(=O)OCCN2C(=O)c3ccccc3C2=O)cc1
inactive: growth inhibition [1] 3.16% | growth inhibition [2] -3.81% | viability increase [3] -0.31% | viability [4] 101% | viability [5] 106% | inhibition [6] 0.97% | RAM network inhibition [7] 8.21%

COc1ccc(-c2noc(-c3ccccc3F)n2)cc1
inactive: growth inhibition [1] -9.92% | growth inhibition [2] -12% | viability increase [3] -3.21% | viability [4] 86.6% | viability [5] 83.1% | inhibition [6] 0.965% | RAM network inhibition [7] 4.28%

COc1ccc(OC)c(C2CC(=O)N3CN(c4cccc(Cl)c4C)CSC3=C2C#N)c1 (stereo not drawn)
inactive: growth inhibition [1] 2.17% | growth inhibition [2] 13.8% | viability increase [3] -5.48% | viability [4] 74% | viability [5] 72.1% | inhibition [6] 1.87% | RAM network inhibition [7] 2.07%
